Assay results: ChEMBL document CHEMBL5252546, “Salutaxel, a Conjugate of Docetaxel and a Muramyl Dipeptide (MDP) Analogue, Acts as Multifunctional Prodrug That Inhibits Tumor Growth and Metastasis” (J Med Chem, 2018)
Calls of active or inactive are those of the source. The calls are words filed in the database; no cut-off is given here.

Assays:
[1] = Toxicity in BALB/c mouse xenografted with mouse 4T1 cells assessed as decrease in body weight at 4 mg/kg,iv administrated with docetaxel combination once per week for 4 weeks; assay type: organism-based; details: in vivo, 672 h
Outline: (§1)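 4T1 mammary fat-pad model in BALB/c mice. Doxorubicin (4 mg/kg) was given alone or co-administered with the conjugate or its parent taxane, with iv saline vehicle. Readouts were body weight, tumour volume, tumour weight, lung metastatic nodules and lung metastasis score. Mean ± SEM, n = 10; ANOVA and Student's t test.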

[2] = Toxicity in BALB/c mouse xenografted with mouse 4T1 cells assessed as decrease in body weight at 4 mg/kg,iv administrated combination with compound 3 once per week for 4 weeks; assay type: organism-based; details: in vivo, 672 h; outline: as §1
4T1 [3] = assay: Antitumor activity against mouse 4T1 cells xenografted with BALB/c mouse assessed as decrease in tumor weight at 4 mg/kg,iv administrated once per week for 4 weeks; assay type: functional, organism-based
4T1 [4] = assay: Antitumor activity against mouse 4T1 cells xenografted with BALB/c mouse assessed as decrease in lung metastasis at 4 mg/kg,iv administrated once per week for 4 weeks; assay type: functional, organism-based
[5] = Toxicity in BALB/c mouse xenografted with mouse 4T1 cells assessed as decrease in body weight at 4 mg/kg,iv administrated once per week for 4 weeks; assay type: organism-based; details: in vivo, 672 h
4T1 [6] = assay: Antitumor activity against mouse 4T1 cells implanted in BALB/c mouse assessed as decrease in lung TSP-1 expression level at 5 to 20 mg/kg,iv administrated once per week for 4 weeks by immunohistochemistry analysis; assay type: functional, organism-based; details: dose 5-20 mg/kg
4T1 [7] = assay: Antitumor activity against mouse 4T1 cells implanted in BALB/c mouse assessed as decrease in lung Ly-6G expression level at 5 to 20 mg/kg,iv administrated once per week for 4 weeks by immunohistochemistry analysis; assay type: functional, organism-based; details: dose 5-20 mg/kg
4T1 [8] = assay: Antitumor activity against mouse 4T1 cells implanted in BALB/c mouse assessed as decrease in lung metastasis at 5 to 20 mg/kg,iv administrated once per week for 4 weeks by H and E staining based assay; assay type: functional, organism-based; details: dose 5-20 mg/kg
4T1 [9] = assay: Antitumor activity against mouse 4T1 cells implanted in BALB/c mouse assessed as decrease in lung injury at 5 to 20 mg/kg,iv administrated once per week for 4 weeks by H and E staining based assay; assay type: functional, organism-based; details: dose 5-20 mg/kg

SMILES | Activity [1] | Activity [2] | Activity (4T1 [3]) | Activity (4T1 [4]) | Activity [5] | Activity (4T1 [6]) | Activity (4T1 [7]) | Activity (4T1 [8]) | Activity (4T1 [9])
COc1cccc2c1C(=O)c1c(O)c3c(c(O)c1C2=O)C[C@@](O)(C(=O)CO)C[C@@H]3O[C@H]1C[C@H](N)[C@H](O)[C@H](C)O1 [DOXORUBICIN] | Toxic | Toxic | Active | Active | Toxic | – | – | – | –
CC(=O)O[C@@]12CO[C@@H]1C[C@H](O)[C@@]1(C)C(=O)[C@H](O)C3=C(C)[C@@H](OC(=O)[C@H](OC(=O)CCC(=O)NCCCC[C@H](NC(=O)CC[C@@H](NC(=O)[C@H](C)NC(=O)/C=C/c4ccc(F)cc4Cl)C(N)=O)C(N)=O)[C@@H](NC(=O)OC(C)(C)C)c4ccccc4)C[C@@](O)([C@@H](OC(=O)c4ccccc4)[C@H]21)C3(C)C | – | – | – | – | – | Active | Active | Dose-Dependent Effect | Dose-Dependent Effect
